Columns and labels:
[1] = system: human cannabinoid receptor CB1; details: cited from earlier work
[2] = system: a different cell line; details: cited from earlier work
[3] = molecular target: T1, CB1 receptor (Homo sapiens, UniProt P21554); experiment: Cannabinoid CB1 receptor binding assay; details: read-out: CB1 Ki; human recombinant CB1 in HEK-293 cells, [3H]CP-55940 0.5 nM
[4] = molecular target: T2, CB2 receptor (Homo sapiens, UniProt P34972); experiment: Cannabinoid CB2 receptor binding assay; details: read-out: CB2 Ki; human recombinant CB2 in HEK-293 cells, [3H]CP-55940 0.5 nM
[5] = molecular target: T1, CB1 receptor; experiment: cAMP functional assay, forskolin-stimulated, CHO-K1 cells expressing CB1; format: cell-based; details: through CB1 receptor
[6] = molecular target: T2, CB2 receptor; experiment: cAMP functional assay, forskolin-stimulated, CHO-K1 cells expressing CB2; format: cell-based; details: through CB2 receptor
[7] = molecular target: T3, fatty acid amide hydrolase (FAAH) (Homo sapiens, UniProt O00519); experiment: FAAH inhibitor enzyme assay; format: biochemical; details: tested at 10 and 100 μM
T3 sequence (O00519 1-579): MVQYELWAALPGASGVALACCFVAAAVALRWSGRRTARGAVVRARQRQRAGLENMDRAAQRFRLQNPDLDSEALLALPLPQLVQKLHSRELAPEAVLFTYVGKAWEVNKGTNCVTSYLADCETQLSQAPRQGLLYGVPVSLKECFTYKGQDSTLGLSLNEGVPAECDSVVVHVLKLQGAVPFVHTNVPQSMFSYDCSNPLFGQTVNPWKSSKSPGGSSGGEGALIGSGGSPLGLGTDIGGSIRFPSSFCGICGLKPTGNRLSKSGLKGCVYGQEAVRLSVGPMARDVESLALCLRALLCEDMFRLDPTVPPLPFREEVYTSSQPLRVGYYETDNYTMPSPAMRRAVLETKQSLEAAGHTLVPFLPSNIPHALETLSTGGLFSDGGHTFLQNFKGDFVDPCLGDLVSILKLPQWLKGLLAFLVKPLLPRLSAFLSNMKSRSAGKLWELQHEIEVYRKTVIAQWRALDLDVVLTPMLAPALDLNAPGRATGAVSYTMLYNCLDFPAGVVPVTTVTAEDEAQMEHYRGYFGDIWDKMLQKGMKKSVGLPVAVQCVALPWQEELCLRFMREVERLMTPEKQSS
In short: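 Kit FAAH enzyme was preincubated in assay buffer with the test compound (10 and 100 μM) or solvent control. The reaction was started with AMC arachidonoyl amide substrate (20 μM final) and run for 30 min at 37 °C. Fluorescence was read at ex 350 nm / em 455 nm.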

[8] = system: NO production in RAW 264.7 mouse macrophage cells; experiment: NO assay in LPS-induced RAW 264.7 macrophages; format: cell-based; details: read-out: IC50, inhibition of NO production; LPS-induced RAW 264.7, 24 h
In short: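 Mouse RAW 264.7 cells in DMEM with 10% FBS, 5% CO2, seeded at 2 × 10^4 cells/well. After 24 h, test compound or solvent control (1% EtOH) was added, then LPS (0.5 μg/mL). Medium nitrite was measured after 24 h by Griess reagent: sulfanilamide, then naphthylethylenediamine-HCl, 5 min each at RT in the dark, A540. Quantified against a 0–100 μM nitrite standard curve; duplicates.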

[9] = system: HT-29 colon adenocarcinoma cells; experiment: Cell viability assay; format: cell-based; details: 48 h, MTT
In short: (§1)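 Cells grown in DMEM with 10% FBS at 37 °C, 5% CO2. Seeded at 10,500 cells/well (MCF7) or 11,000 cells/well (HT-29). After 24 h, treated with various concentrations of the test compound or solvent control (1% EtOH). Viability was read by MTT after 48 h.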

[10] = system: MCF7 breast cancer cells; experiment: Cell viability assay; format: cell-based; details: up to 100 μM, 48 h, MTT
In short: as §1

[11] = system: RAW 264.7 cells; experiment: Cellular viability of RAW 264.7 macrophages; format: cell-based, mouse; details: RAW 264.7, up to 25 μM

T2 sequence (P34972 whole entry): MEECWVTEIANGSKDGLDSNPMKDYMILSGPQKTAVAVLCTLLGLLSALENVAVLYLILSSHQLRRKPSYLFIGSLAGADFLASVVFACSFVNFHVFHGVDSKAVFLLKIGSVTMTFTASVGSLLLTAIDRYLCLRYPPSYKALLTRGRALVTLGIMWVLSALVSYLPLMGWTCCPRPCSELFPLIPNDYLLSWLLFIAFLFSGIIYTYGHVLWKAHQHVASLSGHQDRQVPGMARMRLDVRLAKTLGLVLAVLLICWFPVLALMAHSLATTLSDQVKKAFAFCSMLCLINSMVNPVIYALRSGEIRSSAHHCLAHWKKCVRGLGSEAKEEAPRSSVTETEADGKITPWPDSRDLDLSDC
T1 sequence (P21554 whole entry): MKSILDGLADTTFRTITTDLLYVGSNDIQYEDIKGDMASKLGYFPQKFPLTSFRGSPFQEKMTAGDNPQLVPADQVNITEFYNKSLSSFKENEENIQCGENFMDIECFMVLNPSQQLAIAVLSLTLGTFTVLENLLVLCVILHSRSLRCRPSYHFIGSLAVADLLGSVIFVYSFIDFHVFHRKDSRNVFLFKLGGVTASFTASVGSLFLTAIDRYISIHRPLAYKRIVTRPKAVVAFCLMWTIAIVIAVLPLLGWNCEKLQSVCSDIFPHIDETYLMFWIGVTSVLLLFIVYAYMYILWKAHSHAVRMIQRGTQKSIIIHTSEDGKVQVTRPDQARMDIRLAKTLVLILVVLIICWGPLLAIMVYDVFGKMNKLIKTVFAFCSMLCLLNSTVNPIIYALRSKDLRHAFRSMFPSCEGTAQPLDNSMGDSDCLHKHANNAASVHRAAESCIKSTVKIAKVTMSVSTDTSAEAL

SMILES	Selectivity for the CB1 receptor over CB2 ([1]; human CB1 vs CB2 binding)	Ki ([1]; read-out: CB1 Ki, human CB1) [µM]	Cytotoxic properties [2]	Ki [3] [µM]	Ki [4] [µM]	Functional mode at CB1 (inhibition of forskolin-stimulated cAMP accumulation) [5]	Functional mode at CB2 (inhibition of forskolin-stimulated cAMP accumulation) [6]	FAAH inhibition [7]	IC50 [8] [µM]	Cytotoxicity against HT-29 ([9]; up to 100 μM)	Cytotoxicity against MCF7 [10]	Effect on cellular viability [11]	IC50 ([9]; read-out: IC50, cytotoxicity to HT-29 cells) [µM]
CCCCCCCCCCCCC/C=C/CCC(=O)N(C)[C@H](CO)COC [Compound 4, serinolamide A]	more than 5 fold	1.3	showed some cytotoxic properties	–	–	–	–	–	–	–	–	–	–
CCCCCCCCCCCCC/C=C/CCC(=O)N[C@H](CO)COC [Compound 5, Serinolamide B]	–	–	–	16.4	5.2	cannabinoid receptor agonists	cannabinoid receptor agonists	no considerable inhibitory effects	> 25	failed to show significant cytotoxicity	failed to show significant cytotoxicity	–	–
CCCCCCC[C@@H](C/C=C/CCC(=O)N(C)C/C(=C/Cl)C/C(=C\C(=O)N1CC(O)CC1=O)OC)OC (stereo partly shown) [Compound 6, malyngamide B]	–	–	–	3.6	2.6	cannabinoid receptor agonists	cannabinoid receptor agonists	no considerable inhibitory effects	6.2	–	–	without affecting cellular viability	26
